Calls of active or inactive are those of the source.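 The calls were made as follows, unless noted: active = inhibition of the reporter signal at or above 50%; inactive = inhibition below 50%.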
Experiments:
[1] = inhibitors of TNFa-induced NFkB p65 translocation, primary screen, imaging, HUVEC, MLSMR starter and 10KST1 sets (AID 438;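 active = inhibition above 20% together with a positive visual image hit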;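 also: compound added about 3h40 before a 20 min TNFalpha stimulation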;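 as to inhibition: signal is the nuclear over cytoplasmic p65 intensity ratio per well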); conditions: HUVEC TNFa-induced p65 nuclear translocation; cell count: measured here: nuclei count (cytotoxicity indicator), at 2.08 µM; inhibition: at 2 µM, stronger effect = higher value, 0% TNFa-plus-vehicle, 100% no-TNFa wells
[2] = reduction of polyQ htt aggregates in cells – imaging, exon1htt(103Q)mCFP cells, high-content imaging, primary screen (AID 483;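 active = visual image review flags a hit and inhibition of aggregation exceeds 20%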;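 also: compound exposure lasted 3 days before fixation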;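 as to nuclei count: percent of the per-plate median nuclei count of sample wells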); conditions: exon1htt(103Q)mCFP cell line, aggregate imaging, at 2 µM; inhibition of aggregation: stronger effect = higher value; nuclei count: measured here: cell count, toxicity
[3] = endothelial E-selectin expression blockers – imaging, HUVEC, immunofluorescence, MLSMR starter and 10KST1 sets, primary screen (AID 487;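 active = visually confirmed hit in the image check and inhibition above 20%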;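 as to inhibition: signal is fraction of cell area covered by stained E-selectin grains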;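 as to nuclei count: 100% = median nuclei count of all wells on the same plate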); conditions: HUVEC TNFalpha-induced E-selectin immunofluorescence imaging, at 2 µM; inhibition: stronger effect = higher value; nuclei count: measured here: cell number, toxicity
[4] = molecular target: Voltage-gated potassium channel subunit beta-2 (Rattus norvegicus) (UniProt P62483); assay: inhibitors of rat Kvbeta2 reductase activity – biochemical, NADPH fluorescence, primary screen (AID 622;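 active = fluorescence slope higher than the sample average by over 3 SD, cut at about -0.22 in these data, passing the limit was not always enough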;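 also: slope of raw intensity against log time taken from 70 to 1610 s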); conditions: recombinant KvBeta, 4-cyanobenzaldehyde reduction, at 10 µM, stronger effect = higher value
[5] = molecular target: Voltage-gated potassium channel subunit beta-2 (Rattus norvegicus) (UniProt P62483); assay: enhancers of rat Kvbeta2 NADPH turnover – biochemical, NADPH fluorescence, primary screen (AID 623;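 active = NADPH fluorescence slope more negative than the mean of all samples by about 3 SD, 99.7% confidence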;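 also: fluorescence intensity change per second fitted from 20 to 320 s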); conditions: Recombinant KvBeta, NADPH fluorescence decrease slope, 10 min; at 10 µM; stronger effect = lower value
[6] = molecular target: Muscarinic acetylcholine receptor M4 (Homo sapiens) (UniProt P08173); assay: M4-linked GIRK flux change, two-sided – cell-based, HEK293 M4/GIRK, thallium flux, BTC-AM, M4 allosteric agonist project, primary screen (AID 625;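 active = fluorescence slope after compound addition differing from the mean of all tested samples at 99.7% confidence, mostly higher but some lower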;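 also: thallium influx through GIRK channels coupled to M4 in HEK293 cells with BTC-AM dye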); conditions: at 10 µM, actives lie on both sides
Procedure, shortened: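 assay system = HEK293 cells with M4 receptor and GIRK channels | medium = pH 7.3 thallium assay buffer | doses = 10 µM final, single point | timing = cells overnight at 37 °C, BTC-AM loading 1 h, reads 2 min total | signal = BTC-AM fluorescence, 1 Hz kinetic reads | read-out = post-addition slope, 15–24 s, of baseline-normalized fluorescence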

[7] = blockers of RIG-like receptor reporter activation – cell-based, Sendai virus stimulus, luciferase, 10K MLSCN set, TLR/RLR signaling modifier project, primary screen (AID 602276;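 active = inhibition at or above 50% at 10 µM; inactive = inhibition below 50%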;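 also: firefly luciferase from ISG56 promoter only with Renilla not read in this screen; 0% = Sendai virus plus DMSO and 100% = medium plus DMSO without virus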); conditions: HEK293 RL24 IRF3 luciferase reporter, at 10 µM, stronger effect = higher value
[8] = TLR3 IRF3 reporter activation blockers – cell-based, poly I:C stimulus, luciferase, 10K MLSCN set, primary screen (AID 602277); conditions: HEK293-TLR3 RL24 IRF3 luciferase reporter, at 10 µM, stronger effect = higher value

Sequence of Muscarinic acetylcholine receptor M4 (Homo sapiens) (P08173 whole entry, looked up): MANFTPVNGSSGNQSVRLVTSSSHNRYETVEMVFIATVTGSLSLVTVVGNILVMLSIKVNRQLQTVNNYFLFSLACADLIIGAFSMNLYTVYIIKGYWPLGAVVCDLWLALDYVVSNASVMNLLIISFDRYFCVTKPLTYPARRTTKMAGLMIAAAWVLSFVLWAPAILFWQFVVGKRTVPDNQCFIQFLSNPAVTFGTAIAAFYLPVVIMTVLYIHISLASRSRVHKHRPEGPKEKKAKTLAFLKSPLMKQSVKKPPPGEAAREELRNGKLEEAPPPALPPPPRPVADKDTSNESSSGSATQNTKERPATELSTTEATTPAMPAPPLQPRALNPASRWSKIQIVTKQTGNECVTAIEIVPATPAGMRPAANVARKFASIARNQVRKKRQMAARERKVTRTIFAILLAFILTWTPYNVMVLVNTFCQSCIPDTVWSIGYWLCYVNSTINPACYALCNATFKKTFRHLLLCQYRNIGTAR
Sequence of Voltage-gated potassium channel subunit beta-2 (Rattus norvegicus) (P62483 whole entry, looked up): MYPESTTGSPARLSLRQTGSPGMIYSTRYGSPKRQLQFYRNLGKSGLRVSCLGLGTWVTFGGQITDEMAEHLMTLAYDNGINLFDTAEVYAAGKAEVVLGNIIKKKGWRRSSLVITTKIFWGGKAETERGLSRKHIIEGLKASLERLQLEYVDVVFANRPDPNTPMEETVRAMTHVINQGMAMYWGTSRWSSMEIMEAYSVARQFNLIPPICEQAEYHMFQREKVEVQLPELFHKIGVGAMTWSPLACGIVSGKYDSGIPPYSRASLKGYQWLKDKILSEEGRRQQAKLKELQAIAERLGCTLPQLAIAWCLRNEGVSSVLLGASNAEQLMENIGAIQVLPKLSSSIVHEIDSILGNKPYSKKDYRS

| Compound | cell count [1] | inhibition [1] | inhibition of aggregation [2] | nuclei count [2] [%] | inhibition [3] | nuclei count [3] [%] | fluorescence slope [4] | NADPH fluorescence slope [5] | fluorescence slope [6] | inhibition [7] | inhibition [8] |
| --- | --- | --- | --- | --- | --- | --- | --- | --- | --- | --- | --- |
| Cc1cc(/C=N/n2cnnc2)c(C)n1-c1ccc(Cl)cc1Cl | 485 | 7.6% (inactive) | -10.2% (inactive) | 94.2 | -275% (inactive) | 135 | -0.294 (inactive) | -3e-05 (inactive) | 0.00517 (inactive) | 17.2% (inactive) | 16.7% (inactive) |
| COc1ncnc2c1N=C1CC(C)(C)CC(N)=C1S2 | 309 | 0.8% (inactive) | -0.2% (inactive) | 115 | -16.2% (inactive) | 115 | -0.37 (inactive) | -3.5e-05 (inactive) | 0.00511 (inactive) | 13.3% (inactive) | 35% (inactive) |
| CCOC(=O)N1CCN(S(=O)(=O)c2cc(C)c(C)cc2C)CC1 | 373 | 2.8% (inactive) | -7.2% (inactive) | 99.3 | -69.5% (inactive) | 137 | -0.459 (inactive) | -1.8e-05 (inactive) | 0.00447 (inactive) | 13.4% (inactive) | 20.2% (inactive) |
| COCC(=O)N(Cc1ccc(OC)cc1)Cc1nc2ccccc2c(=O)[nH]1 | 351 | 6.5% (inactive) | -0.1% (inactive) | 91.9 | -57.4% (inactive) | 117 | -0.572 (inactive) | -4.4e-05 (inactive) | 0.00687 (inactive) | 17.3% (inactive) | 26.3% (inactive) |
| O=S(=O)(NCCCCCNS(=O)(=O)c1ccccc1)c1ccccc1 | 468 | 4.3% (inactive) | -5% (inactive) | 104 | -56.2% (inactive) | 142 | -0.547 (inactive) | -3.3e-05 (inactive) | 0.00488 (inactive) | 20.2% (inactive) | 22.6% (inactive) |
| O=C(O)c1oc2ccccc2c1-n1cccc1 | 436 | 13.8% (inactive) | 10.7% (inactive) | 110 | -0.2% (inactive) | 112 | -0.531 (inactive) | -1.3e-05 (inactive) | 0.00514 (inactive) | 10.5% (inactive) | 26% (inactive) |
| O=c1cc(CSc2nnc(COc3ccc(Cl)cc3)o2)c2ccccc2[nH]1 | 544 | -6.2% (inactive) | 8% (inactive) | 98.4 | -46.6% (inactive) | 153 | -0.497 (inactive) | 7.1e-08 (inactive) | 0.00464 (inactive) | 1.93% (inactive) | -11.9% (inactive) |
| CCCCCOC(=O)CSc1nnc(-c2cc(OC)c(OC)c(OC)c2)o1 | 747 | -21.6% (inactive) | 16.3% (inactive) | 116 | -73.6% (inactive) | 119 | -0.363 (inactive) | -3.4e-05 (inactive) | 0.00542 (inactive) | 3.74% (inactive) | 10.4% (inactive) |
| O=C(CCSc1ccccc1)N1CCOCC1 | 339 | 0.4% (inactive) | -7.3% (inactive) | 104 | -90.9% (inactive) | 105 | -0.562 (inactive) | -0.000154 (inactive) | 0.00456 (inactive) | -18.7% (inactive) | -64.6% (inactive) |
| COCCCNC(=O)C1CCCN(C(=O)Nc2ccc(OC)cc2)C1 (stereo not drawn) | 675 | -14.8% (inactive) | -11.8% (inactive) | 107 | 52.7% (inactive) | 49.2 | -0.315 (inactive) | -5.2e-05 (inactive) | 0.007 (inactive) | 16.2% (inactive) | 4.9% (inactive) |
| OCCn1c(CSc2nnc(-c3ccco3)n2-c2ccccc2)nc2ccc(Cl)cc21 | 724 | 10.5% (inactive) | 6.6% (inactive) | 78.4 | 14.6% (inactive) | 90.8 | -0.574 (inactive) | -3.2e-05 (inactive) | 0.00847 (inactive) | 9.6% (inactive) | 24.7% (inactive) |
| O=C1C2C3C=CC(C3)C2C(=O)N1CNc1ccc(O)cc1 (stereo not drawn) | 307 | 8.9% (inactive) | -9.8% (inactive) | 108 | 32.1% (inactive) | 106 | -0.507 (inactive) | 2.6e-05 (inactive) | 0.00588 (inactive) | 4.46% (inactive) | 2.67% (inactive) |
| O=S(=O)(NCc1ccco1)c1cccc2cccnc12 | 336 | 0% (inactive) | -18.3% (inactive) | 111 | -65.9% (inactive) | 103 | -0.551 (inactive) | -1.2e-05 (inactive) | 0.00492 (inactive) | 13.3% (inactive) | 13% (inactive) |
| COCCNc1nc(SCC(=O)N2CCN(c3ccccc3)CC2)nc2ccccc12 | 462 | 4.1% (inactive) | -53.8% (inactive) | 70.8 | -188% (inactive) | 105 | -0.395 (inactive) | 4.2e-05 (inactive) | 0.0054 (inactive) | -2.13% (inactive) | 8.34% (inactive) |
| Cc1cc(NC(=O)Cn2cnc3c(cnn3C(C)(C)C)c2=O)no1 | 645 | 1.1% (inactive) | -5.1% (inactive) | 113 | 7% (inactive) | 102 | -0.573 (inactive) | -3.1e-05 (inactive) | 0.00541 (inactive) | -18.6% (inactive) | -0.822% (inactive) |
| CN(C)C(=O)CSc1nnc([C@H](Cc2c[nH]c3ccccc23)NC(=O)OC(C)(C)C)o1 | 375 | 2.2% (inactive) | -9.3% (inactive) | 108 | -35.8% (inactive) | 112 | -0.634 (inactive) | -2.1e-05 (inactive) | 0.00313 (inactive) | 18.2% (inactive) | 23.4% (inactive) |
| CCC(=NC(C)c1ccccc1)c1c(O)n(C)c(=O)n(C)c1=O (stereo not drawn) | 287 | 9.3% (inactive) | 3.2% (inactive) | 72.1 | -50.4% (inactive) | 133 | -0.518 (inactive) | -0.000132 (inactive) | 0.00372 (inactive) | 8.09% (inactive) | -40% (inactive) |
| Nc1ccc(Sc2nnnn2-c2ccccc2)c(Cl)c1 | 312 | -5.1% (inactive) | 8% (inactive) | 108 | -4% (inactive) | 78.5 | -0.468 (inactive) | -3.4e-05 (inactive) | 0.00613 (inactive) | 8.66% (inactive) | 13% (inactive) |
| Cc1ccc(-n2nnnc2SCC(=O)N2CCN(C(=O)c3ccco3)CC2)c(C)c1 | 731 | -4.4% (inactive) | 27.6% (inactive) | 91 | -5.5% (inactive) | 109 | -0.568 (inactive) | -5.4e-05 (inactive) | 0.00555 (inactive) | 1.61% (inactive) | 10.6% (inactive) |
| COc1ccc(-c2cn3c(C)c(C(=O)Nc4cc(NC(C)=O)ccc4OC)sc3n2)cc1 | 693 | 7.3% (inactive) | -40.3% (inactive) | 59 | -116% (inactive) | 118 | -0.166 (inactive) | -6.9e-06 (inactive) | 0.00656 (inactive) | 42.7% (inactive) | 26.4% (inactive) |
| CCN(Cc1cc2cc(OC)ccc2[nH]c1=O)C(=O)Cc1ccc(OC)cc1 | 369 | 1.8% (inactive) | -11.9% (inactive) | 114 | -57.8% (inactive) | 124 | -0.549 (inactive) | -9.8e-05 (inactive) | 0.00319 (inactive) | 11.4% (inactive) | 5.34% (inactive) |
| CCCC(=O)Nc1ccc(NC(=O)C2CC2)cn1 | 471 | -17.9% (inactive) | -28.9% (inactive) | 99.8 | -79.6% (inactive) | 112 | -0.527 (inactive) | 1.9e-05 (inactive) | 0.00449 (inactive) | 14.1% (inactive) | -13.6% (inactive) |
| Cc1ccc2cc(C#N)c(N3CCCC3)nc2c1C | 360 | 4.8% (inactive) | 10% (inactive) | 111 | -49.6% (inactive) | 110 | -0.195 (inactive) | -2.2e-05 (inactive) | 0.00646 (inactive) | 13.3% (inactive) | -29.1% (inactive) |
| CCOc1ccccc1NC(=O)N1C2CCCC1CC(NC(=O)C1CC1)C2 (stereo not drawn) | 417 | -3.2% (inactive) | 6.6% (inactive) | 110 | -75.6% (inactive) | 97.6 | -0.515 (inactive) | 4.4e-06 (inactive) | 0.00474 (inactive) | 17.1% (inactive) | 23.8% (inactive) |
| O=C(CSc1nnc2sc3ccccc3n12)c1ccco1 | 308 | 1.9% (inactive) | 23.4% (inactive) | 83.3 | 19.6% (inactive) | 91.6 | -0.293 (inactive) | -5e-05 (inactive) | 0.00582 (inactive) | -17.8% (inactive) | -83.7% (inactive) |
| Cc1cc(NC(=O)c2cc(-c3ccco3)on2)n(-c2ccccc2)n1 | 326 | 6.8% (inactive) | 6.4% (inactive) | 105 | -56.3% (inactive) | 121 | -0.466 (inactive) | -2.4e-05 (inactive) | 0.00551 (inactive) | 17.5% (inactive) | 12.9% (inactive) |
| O=C(Nc1cc(C(F)(F)F)ccc1Cl)c1cc(C2CC2)on1 | 404 | -3.9% (inactive) | -8.1% (inactive) | 102 | -25.8% (inactive) | 61.5 | -0.45 (inactive) | -5.4e-05 (inactive) | 0.00518 (inactive) | 21.5% (inactive) | 27.4% (inactive) |
| CCCCN(CCCC)CCCNC(=O)CC1Oc2ccc(C)cc2NC1=O (stereo not drawn) | 618 | -18.4% (inactive) | 4.4% (inactive) | 110 | -6.4% (inactive) | 92.1 | -0.242 (inactive) | -7e-06 (inactive) | 0.00528 (inactive) | 17.2% (inactive) | 23.7% (inactive) |
